Series [1] can be described thus: Partition coefficient (logP). Type of series: physicochemical. The note with it: octanol/water. The gist of the method: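 Octanol/water partition coefficient calculated with ChemDraw, not measured.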
Series [2] in a line: Apparent half life period in PBS buffer. Type of series: ADME. An outline of the steps: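 Half-life by chemiluminescence at 37 °C. Diazeniumdiolate in 10 mM NaOH (or, if water-insoluble, in THF or NaOH/MeOH), 25–100 µL, injected into 3 mL deoxygenated 100 mM phosphate buffer pH 7.4 with 137 mM NaCl and 2.7 mM KCl. NO released, removed by nitrogen purge, read every 0.25 s to baseline. Half-life = time to release half of total possible NO.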

SMILES strings stand for the structures.

With `CCCCCCNCCCCCCN(CCCCCC)/[N+]([O-])=N/O`, in series [1], the logP (as a rule, a log measure of how a compound divides between an organic and an aqueous phase) stood at 6.26.

`CNCCCCCCN(C)/[N+]([O-])=N/O` gave a logP in series [1] of 0.97. Also, the half-life (commonly the time in which the quantity being followed falls by half) in series [2] is 1.12 min.

In series [1], `CCCNCCCCCCN(CCC)/[N+]([O-])=N/O` came in with a logP of 3.09. Further, in series [2], the half-life was 5.32 min.

Molecule `CCNCCCCCCN(CC)/[N+]([O-])=N/O` yielded a logP in series [1] of 2.03. Further, the half-life in series [2] is 5.78 min.

Take `CCCCCNCCCCCCN(CCCCC)/[N+]([O-])=N/O`: the logP in series [1] is 5.21. Moreover, the half-life in series [2] was 4.65 min.

`CCCCNCCCCCCN(CCCC)/[N+]([O-])=N/O` had a logP in series [1] of 4.15. The half-life in series [2] is 4.95 min.

These data come from ChEMBL document CHEMBL1144905, “More lipophilic dialkyldiamine-based diazeniumdiolates: synthesis, characterization, and application in preparing thromboresistant nitric oxide release polymeric coatings” (J Med Chem, 2003).
